This is an account of results in ChEMBL document CHEMBL2380254, “Optimization of tocotrienols as antiproliferative and antimigratory leads” (Eur J Med Chem, 2013).

Type in all cases: functional
One assay concerns OVCAR-5. Nature of the assay: Growth inhibition of human OVCAR5 cells assessed as cell growth at 10 uM after 48 hrs by sulforhodamine B assay. To be noted: OVCAR-5, 48 h, read-out: Activity. The gist of the method: (§1)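 Single-dose NCI-60 screen: adherent cells in RPMI 1640 with 5% FBS were exposed to 10 µM for 48 h at 37 °C after a 24 h preincubation. They were fixed in situ with cold TCA (10% final), stained with 0.4% SRB in 1% acetic acid, solubilized in 10 mM Tris base, and read at 515 nm. Percent growth was taken relative to time-zero and control plates.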

A further assay deals with MDA-MB-468. Nature of the assay: Growth inhibition of human MDA-MB-468 cells assessed as cell growth at 10 uM after 48 hrs by sulforhodamine B assay. As to conditions: MDA-MB-468, 48 h, read-out: Activity. The method in brief: as §1
The subject of a further assay is RPMI-8226. The experiment in a line: Growth inhibition of human RPMI8226 cells assessed as cell growth at 10 uM after 48 hrs by sulforhodamine B assay. As to conditions: RPMI-8226, 48 h, read-out: Activity. The method in brief:
(§2)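 Single 10 µM dose applied to suspension cells in RPMI 1640 with 5% FBS and 2 mM L-glutamine for 48 h at 37 °C. Settled cells were fixed with 80% TCA (16% final), stained with SRB, and read at 515 nm. Percent growth was calculated against time-zero and untreated control optical densities.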
In general terms: The SRB assay estimates cell density from bound dye.

For a further assay, the system named is MDA-MB-231. Nature of the assay: Growth inhibition of human MDA-MB-231 cells assessed as cell growth at 10 uM after 48 hrs by sulforhodamine B assay. As to conditions: MDA-MB-231, 48 h, read-out: Activity. The method in brief: as §1
The subject of another assay is SK-MEL-2. The experiment in a line: Growth inhibition of human SK-MEL-2 cells assessed as cell growth at 10 uM after 48 hrs by sulforhodamine B assay. As to conditions: SK-MEL-2, 48 h, read-out: Activity. The method in brief:
as §1

For another assay, the system named is HL-60(TB). Nature of the assay: Growth inhibition of human HL-60(TB) cells assessed as cell growth at 10 uM after 48 hrs by sulforhodamine B assay. To be noted: HL-60, 48 h, read-out: Activity. The gist of the method: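 NCI-60 single-dose screen run at 10 µM on HL-60(TB) suspension cells in RPMI 1640 with 5% FBS and 2 mM L-glutamine. Cells were preincubated for 24 h, with a time-zero plate fixed then. Exposure lasted 48 h at 37 °C. Settled cells were fixed with TCA (16% final), stained with SRB and read at 515 nm. Percent growth is relative to control and T0.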

A further assay relates to NCI-H322M. Nature of the assay: Growth inhibition of human NCI-H322M cells assessed as cell growth at 10 uM after 48 hrs by sulforhodamine B assay. To be noted: read-out: Activity. The gist of the method: as §1
Another assay concerns NCI-H522. The experiment in a line: Growth inhibition of human NCI-H522 cells assessed as cell growth at 10 uM after 48 hrs by sulforhodamine B assay. As to conditions: NCI-H522, 48 h, read-out: Activity. The gist of the method:
as §1

The test system of another assay is 786-0. The experiment in a line: Growth inhibition of human 786-0 cells assessed as cell growth at 10 uM after 48 hrs by sulforhodamine B assay. As to conditions: 786-0, 48 h, read-out: Activity. The method in brief: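 NCI-60 single-dose screen at 10 µM: cells in RPMI 1640 with 5% FBS, preincubated 24 h, then exposed 48 h at 37 °C. TCA fixation (16% final for suspension cells), SRB staining, absorbance 515 nm. Percent growth relative to time-zero and untreated control plates; negative values indicate cell kill.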

Another assay concerns PC-3. Nature of the assay: Growth inhibition of human PC3 cells assessed as cell growth at 10 uM after 48 hrs by sulforhodamine B assay. To be noted: PC-3, 48 h, read-out: Activity. The gist of the method:
as §1

The test system of a further assay is MOLT-4. Nature of the assay: Growth inhibition of human MOLT4 cells assessed as cell growth at 10 uM after 48 hrs by sulforhodamine B assay. As to conditions: MOLT-4, 48 h, read-out: Activity. The method in brief: as §2
Another assay concerns NCI-H460. Nature of the assay: Growth inhibition of human NCI-H460 cells assessed as cell growth at 10 uM after 48 hrs by sulforhodamine B assay. To be noted: NCI-H460, 48 h, read-out: Activity. The gist of the method: as §1
For a further assay, the system named is SK-OV-3. The experiment in a line: Growth inhibition of human SKOV3 cells assessed as cell growth at 10 uM after 48 hrs by sulforhodamine B assay. To be noted: SK-OV-3, 48 h, read-out: Activity. The gist of the method:
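Single-dose NCI-60 test at 10 µM. Cells were grown in RPMI 1640 with 5% FBS and 2 mM L-glutamine, preincubated 24 h, with T0 plates TCA-fixed. Exposure was 48 h at 37 °C, 5% CO2. Cells were fixed with cold TCA (final 10%, 4 °C, 60 min), stained with SRB and read at 515 nm. Percent growth was taken relative to T0 and untreated control; negative values denote cell kill.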

For `CC(C)=CCC/C(C)=C/CC/C(C)=C/CC[C@]1(C)CCc2c3c(cc(C)c2O1)OCN(CCCCCCCCCCO)C3`, the growth at 10 µM in the assay on OVCAR-5 was found to be 105%; in the assay on MDA-MB-468, 83.8%; with RPMI-8226, 63.2%; with MDA-MB-231, 119%; in the assay with SK-MEL-2 it was 86.4%; with HL-60(TB), 62.7%. Further, the growth at 10 µM stood at 104% in the assay on NCI-H322M; 86% in the assay on NCI-H522; 85.3% with 786-0; 88.7% with PC-3; 67.6% with MOLT-4; 91.6% in the assay with NCI-H460.

On to `CC(C)=CCC/C(C)=C/CC/C(C)=C/CC[C@]1(C)CCc2c3c(c(C)c(C)c2O1)OCN(CCCCCCCCCCCCO)C3`, for which the growth at 10 µM in the assay with OVCAR-5 was 114%; with MDA-MB-468 it was 106%; with RPMI-8226, 87%; in the assay on MDA-MB-231, 119%; in the assay with SK-MEL-2 it was 76.8%; in the assay with HL-60(TB), 95%. For the same compound, the growth at 10 µM was found to be 90.7% in the assay on NCI-H322M; 69.5% with NCI-H522; 110% with 786-0; 81.3% in the assay with PC-3; 90.5% with MOLT-4; 103% in the assay on NCI-H460.

Take `COc1ccc(CCNCc2c(O)c(C)c(C)c3c2CC[C@@](C)(CC/C=C(\C)CC/C=C(\C)CCC=C(C)C)O3)cc1OC`: the growth at 10 µM is 104% with OVCAR-5; 59.1% in the assay with MDA-MB-468; 78.6% with MDA-MB-231; 113% in the assay on SK-MEL-2; 77.7% in the assay on HL-60(TB); 95.6% with NCI-H322M. In addition, the growth at 10 µM with NCI-H522 was 96.2%; in the assay on SK-OV-3, 105%; in the assay on 786-0, 78.1%; in the assay with PC-3, 82.7%; with MOLT-4 it was 30.3%; in the assay on NCI-H460, 73.4%.

`CC(C)=CCC/C(C)=C/CC/C(C)=C/CC[C@]1(C)CCc2c(CNCCc3ccc(O)cc3)c(O)c(C)c(C)c2O1`: the growth at 10 µM turned out to be 113% in the assay with OVCAR-5; 104% in the assay on MDA-MB-468; 89.5% in the assay on MDA-MB-231; 117% in the assay on SK-MEL-2; 84% with HL-60(TB); 100% in the assay with NCI-H322M. The growth at 10 µM was determined as 105% with NCI-H522; 102% with SK-OV-3; 78.2% with 786-0; 79.5% in the assay on PC-3; 54.6% with MOLT-4; 92.3% in the assay with NCI-H460.

With `COc1ccc(CCN2COc3c(C)c(C)c4c(c3C2)CC[C@@](C)(CC/C=C(\C)CC/C=C(\C)CCC=C(C)C)O4)cc1OC`, the growth at 10 µM in the assay on OVCAR-5 came to 101%; in the assay on MDA-MB-468, 95.1%; in the assay on RPMI-8226 it was 64.6%; in the assay on MDA-MB-231, 96.1%; in the assay on SK-MEL-2, 120%; in the assay with HL-60(TB), 79.4%. Further, the growth at 10 µM in the assay on NCI-H322M was found to be 101%; in the assay with NCI-H522, 98.6%; in the assay on SK-OV-3, 95.3%; with 786-0, 94.9%; with PC-3, 94.3%; in the assay on MOLT-4 it was 76%. The growth at 10 µM with NCI-H460 turned out to be 103%.

On to `CC(C)=CCC/C(C)=C/CC/C(C)=C/CC[C@]1(C)CCc2c3c(c(C)c(C)c2O1)OCN(CCCCCCCCCCO)C3`, for which the growth at 10 µM in the assay on OVCAR-5 came out at 106%; in the assay on MDA-MB-468 it was 91.9%; in the assay with RPMI-8226, 78.8%; in the assay with MDA-MB-231, 112%; in the assay on SK-MEL-2 it was 82.3%; with HL-60(TB), 88%. Besides, the growth at 10 µM with NCI-H322M was 101%; in the assay on 786-0, 99.2%; with PC-3, 84.3%; with MOLT-4, 79.5%; with NCI-H460, 75.5%.

For the compound `CC(C)=CCC/C(C)=C/CC/C(C)=C/CC[C@]1(C)CCc2cc(O)c(C)c(C)c2O1` [GAMMA-TOCOTRIENOL], the growth at 10 µM with OVCAR-5 was determined as 114%; in the assay with MDA-MB-468, 108%; in the assay on RPMI-8226, 78%; in the assay with MDA-MB-231, 108%; with SK-MEL-2, 91.3%; in the assay on HL-60(TB), 86.5%. Further, the growth at 10 µM with NCI-H322M stood at 95.2%; in the assay on NCI-H522, 68.8%; with 786-0 it was 114%; in the assay on PC-3 it was 96.6%; in the assay with MOLT-4, 84.3%; in the assay with NCI-H460, 105%.

On to `CC(C)=CCC/C(C)=C/CC/C(C)=C/CC[C@]1(C)CCc2c3c(cc(C)c2O1)OCN(CCCCCCCCCCCCO)C3`, for which the growth at 10 µM came to 102% in the assay with OVCAR-5; 77.4% with MDA-MB-468; 15.8% with RPMI-8226; 99.8% in the assay on MDA-MB-231; 15.3% in the assay on SK-MEL-2; 27.6% with HL-60(TB). Besides, the growth at 10 µM in the assay on NCI-H322M was found to be 86%; in the assay with NCI-H522 it was 36.7%; in the assay on 786-0 it was 97%; in the assay with PC-3, 58.5%; with MOLT-4, 48.5%; in the assay on NCI-H460 it was 48.2%.

As to `CC(C)=CCC/C(C)=C/CC/C(C)=C/CC[C@]1(C)CCc2c3c(c(C)c(C)c2O1)OCN(CCc1ccc(O)cc1)C3`, the growth at 10 µM was 111% in the assay on OVCAR-5; 88.8% in the assay on MDA-MB-468; 68.5% in the assay on MDA-MB-231; 121% in the assay on SK-MEL-2; 72.3% in the assay on HL-60(TB); 96% in the assay with NCI-H322M. The growth at 10 µM in the assay with NCI-H522 worked out at 90%; in the assay on SK-OV-3 it was 105%; in the assay on 786-0 it was 77.3%; in the assay on PC-3 it was 79.9%; in the assay with MOLT-4, 40.4%; with NCI-H460, 62.4%.
